In brackets after ≈: the same amount, converted by molar mass.
Columns and labels:
[1] = system: Streptococcus pneumoniae; assay: Minimal inhibitory concentration against Streptococcus pneumoniae ATCC 49619 (PSSP); susceptible strain; type: functional
[2] = system: Escherichia coli; assay: Minimal inhibitory concentration against Escherichia coli NIHJ JC-2; susceptible strain; type: functional
Procedure, shortened: (§1)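 MIC determined by the microdilution method.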

[3] = system: Staphylococcus aureus; assay: Minimal inhibitory concentration against Staphylococcus aureus FDA 209P(MSSA); susceptible strain; type: functional
[4] = system: Escherichia coli; assay: Minimal inhibitory concentration against Escherichia coli W3110 delta acrA; A multidrug efflux pump mutant; type: functional; procedure, shortened: as §1
[5] = system: Staphylococcus aureus; assay: Minimal inhibitory concentration against Staphylococcus aureus KMP9 (MRSA); sparfloxacin, clarithromycin, ampicillin resistant strain; type: functional
[6] = system: Enterococcus faecium; assay: Minimal inhibitory concentration against Enterococcus faecium KU1778 (VRE); sparfloxacin, clarithromycin, ampicillin, vancomycin resistant strain; type: functional
[7] = target: T1, DNA topoisomerase 4 subunit A (Escherichia coli K-12, UniProt P0AFI2); assay: Inhibitory activity against decatenation of DNA topoisomerase IV isolated from Escherichia coli
T1 sequence (P0AFI2 whole entry): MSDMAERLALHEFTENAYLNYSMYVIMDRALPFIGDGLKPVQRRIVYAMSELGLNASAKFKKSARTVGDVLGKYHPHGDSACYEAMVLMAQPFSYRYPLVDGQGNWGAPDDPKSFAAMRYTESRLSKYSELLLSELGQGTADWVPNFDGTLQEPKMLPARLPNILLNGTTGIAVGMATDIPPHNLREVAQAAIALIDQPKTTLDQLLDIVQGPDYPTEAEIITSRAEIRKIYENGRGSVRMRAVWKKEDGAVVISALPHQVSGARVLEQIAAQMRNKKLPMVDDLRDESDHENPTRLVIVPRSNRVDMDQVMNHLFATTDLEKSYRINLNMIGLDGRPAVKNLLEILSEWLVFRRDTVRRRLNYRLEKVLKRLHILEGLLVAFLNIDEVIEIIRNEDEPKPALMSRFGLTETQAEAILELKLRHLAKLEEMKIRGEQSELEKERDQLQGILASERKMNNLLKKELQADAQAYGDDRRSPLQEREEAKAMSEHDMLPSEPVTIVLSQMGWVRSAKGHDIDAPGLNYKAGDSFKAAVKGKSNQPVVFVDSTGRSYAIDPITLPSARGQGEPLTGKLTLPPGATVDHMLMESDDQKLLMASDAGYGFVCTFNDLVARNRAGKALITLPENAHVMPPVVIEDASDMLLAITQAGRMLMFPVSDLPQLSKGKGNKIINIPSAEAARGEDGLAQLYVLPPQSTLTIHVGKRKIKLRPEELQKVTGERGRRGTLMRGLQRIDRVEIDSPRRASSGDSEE

[8] = system: Enterococcus faecium; assay: Minimal inhibitory concentration against Enterococcus faecium ATCC 19434 (VSE); susceptible strain; type: functional
[9] = system: Staphylococcus aureus; assay: Minimal inhibitory concentration against Staphylococcus aureus FDA 209P; susceptible strain; type: functional
Procedure, shortened: (§2)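 MIC determined by the microdilution method against Gram-positive strains, including a susceptible strain and a multidrug-resistant S. aureus strain.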

[10] = system: Streptococcus pneumoniae; assay: Minimal inhibitory concentration against Streptococcus pneumoniae KT2524 (PRSP); sparfloxacin, clarithromycin, ampicillin resistant strain; type: functional
[11] = system: Staphylococcus aureus; assay: Minimal inhibitory concentration against Staphylococcus aureus KMP9; multidrug resistant strain; type: functional; procedure, shortened: as §2
[12] = target: DNA gyrase (Escherichia coli, UniProt P0AES4+P0AES6); assay: Inhibitory activity against supercoiling activity of DNA gyrase isolated from Escherichia coli; type: protein-complex assay
[13] = system: Staphylococcus aureus; assay: 4 Minimal inhibitory concentration against Staphylococcus aureus KMP9; multidrug resistant strain; type: functional; procedure, shortened: as §2

Row | SMILES | MIC [1] | MIC [2] | MIC [3] | MIC [4] | MIC [5] | MIC [6] | IC50 [7] | MIC [8] | MIC [9] | MIC [10] | MIC [11] | IC50 [12] | MIC [13]
1 | Cn1cc(/C=C/c2cc(C3CCNCC3)nn2-c2cccc(Cl)c2)c2cc(Cl)ccc21 | 1 µg/mL (≈ 2.22 µM) | > 128 µg/mL | 2 µg/mL (≈ 4.43 µM) | 4 µg/mL (≈ 8.86 µM) | 2 µg/mL (≈ 4.43 µM) | 1 µg/mL (≈ 2.22 µM) | 35.4 µM | 2 µg/mL (≈ 4.43 µM) | 2 µg/mL (≈ 4.43 µM) | 1 µg/mL (≈ 2.22 µM) | 2 µg/mL (≈ 4.43 µM) | – | –
2 | Clc1cccc(Cl)c1CCc1cc(C2CCNCC2)[nH]n1 | – | 128 µg/mL (≈ 395 µM) | – | 64 µg/mL (≈ 197 µM) | – | – | – | – | 32 µg/mL (≈ 98.7 µM) | – | 64 µg/mL (≈ 197 µM) | – | –
3 | Clc1cccc(Cl)c1/C=C/c1cc(C2CCNCC2)[nH]n1 | – | > 128 µg/mL | – | > 128 µg/mL | – | – | – | – | 128 µg/mL (≈ 397 µM) | – | > 128 µg/mL | – | –
4 | Clc1cccc(-n2nc(C3CCNCC3)cc2/C=C/c2cc3cc(Cl)ccc3[nH]2)c1 | – | 16 µg/mL (≈ 36.6 µM) | – | 4 µg/mL (≈ 9.15 µM) | – | – | – | – | 2 µg/mL (≈ 4.57 µM) | – | 4 µg/mL (≈ 9.15 µM) | – | –
5 | Clc1ccc(COc2ccc(/C=C/c3cc(C4CCNCC4)[nH]n3)cc2)cc1Cl | 2 µg/mL (≈ 4.67 µM) | 4 µg/mL (≈ 9.34 µM) | 2 µg/mL (≈ 4.67 µM) | 2 µg/mL (≈ 4.67 µM) | 2 µg/mL (≈ 4.67 µM) | 1 µg/mL (≈ 2.33 µM) | 64.9 µM | 2 µg/mL (≈ 4.67 µM) | 2 µg/mL (≈ 4.67 µM) | 1 µg/mL (≈ 2.33 µM) | 2 µg/mL (≈ 4.67 µM) | 32.4 µM | –
6 | Clc1cccc(-n2nc(C3CCNCC3)cc2CCc2c(Cl)cccc2Cl)c1 | – | > 128 µg/mL | – | 16 µg/mL (≈ 36.8 µM) | – | – | – | – | 32 µg/mL (≈ 73.6 µM) | – | 32 µg/mL (≈ 73.6 µM) | – | –
7 | Clc1cccc(-n2nc(C3CCNCC3)cc2/C=C/c2c[nH]c3ccc(Cl)cc23)c1 | 2 µg/mL (≈ 4.57 µM) | 8 µg/mL (≈ 18.3 µM) | 1 µg/mL (≈ 2.29 µM) | 4 µg/mL (≈ 9.15 µM) | 1 µg/mL (≈ 2.29 µM) | 2 µg/mL (≈ 4.57 µM) | 31.8 µM | 2 µg/mL (≈ 4.57 µM) | 1 µg/mL (≈ 2.29 µM) | 2 µg/mL (≈ 4.57 µM) | 1 µg/mL (≈ 2.29 µM) | 18.3 µM | –
8 | Clc1cccc(-n2nc(C3CCNCC3)cc2CCc2c[nH]c3ccc(Cl)cc23)c1 | 16 µg/mL (≈ 36.4 µM) | 64 µg/mL (≈ 146 µM) | 16 µg/mL (≈ 36.4 µM) | 16 µg/mL (≈ 36.4 µM) | 16 µg/mL (≈ 36.4 µM) | 16 µg/mL (≈ 36.4 µM) | – | 16 µg/mL (≈ 36.4 µM) | 16 µg/mL (≈ 36.4 µM) | 8 µg/mL (≈ 18.2 µM) | 16 µg/mL (≈ 36.4 µM) | – | –
9 | Clc1cccc(-n2nc(C3CCNCC3)cc2/C=C/c2c(Cl)cccc2Cl)c1 | 4 µg/mL (≈ 9.24 µM) | 64 µg/mL (≈ 148 µM) | 4 µg/mL (≈ 9.24 µM) | 4 µg/mL (≈ 9.24 µM) | 4 µg/mL (≈ 9.24 µM) | 8 µg/mL (≈ 18.5 µM) | – | 8 µg/mL (≈ 18.5 µM) | 4 µg/mL (≈ 9.24 µM) | 4 µg/mL (≈ 9.24 µM) | 4 µg/mL (≈ 9.24 µM) | – | –
10 | Clc1cccc(-n2nc(C3CCNCC3)cc2/C=C/c2ccc(OCc3ccc(Cl)c(Cl)c3)cc2)c1 | – | 32 µg/mL (≈ 59.4 µM) | – | 4 µg/mL (≈ 7.42 µM) | – | – | – | – | 2 µg/mL (≈ 3.71 µM) | – | 4 µg/mL (≈ 7.42 µM) | – | –
11 | Clc1ccc(/C=C/c2cc(C3CCNCC3)[nH]n2)cc1Cl | – | 8 µg/mL (≈ 24.8 µM) | – | 4 µg/mL (≈ 12.4 µM) | – | – | – | – | 4 µg/mL (≈ 12.4 µM) | – | 4 µg/mL (≈ 12.4 µM) | – | –
12 | Clc1cccc(-n2nc(C3CCNCC3)cc2/C=C/c2ccc(Cl)c(Cl)c2)c1 | – | 16 µg/mL (≈ 37 µM) | – | 4 µg/mL (≈ 9.24 µM) | – | – | – | – | 8 µg/mL (≈ 18.5 µM) | – | – | – | 4 µg/mL (≈ 9.24 µM)

From ChEMBL document CHEMBL1141057, “Synthesis and antibacterial activity of a novel series of DNA gyrase inhibitors: 5-[(E)-2-arylvinyl]pyrazoles” (Bioorg Med Chem Lett, 2005)
